≈ marks a conversion by molar mass, not a printed value.
Legend:
[1] = Selectivity index, ratio of CC50 for monkey Vero cells to IC50 for chloroquine-sensitive ring stage Plasmodium falciparum 3D7; assay type: functional
Summary of the method: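 Vero cells exposed to dilutions of test agents for 72 h; MTT read-out (modified Mosmann method); CC50 by non-linear regression. Ratio taken against the 3D7 IC50 from SYBR Green-I assay.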

Plasmodium yoelii [2] = test: Inhibition of beta-hematin formation in Plasmodium yoelii infected Swiss mouse plasma using hemin as substrate after 16 hrs by spectrophotometry; assay type: functional
Summary of the method: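 Plasma taken by cardiac puncture into 2.0% citrate from male Swiss mice (15–20 g) infected with 1 × 10^5 P. yoelii RBCs, at about 50% parasitemia. Mix: 100 mM sodium acetate pH 5.1, 50 µL plasma, 100 µM hemin, compound, in triplicate, 37 °C for 16 h with shaking. Pellet washed in Tris–HCl pH 7.4 with 2.5% SDS. IC50 = 50% inhibition; three experiments in triplicate.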

Plasmodium falciparum = test: Antimalarial activity against chloroquine-sensitive ring stage Plasmodium falciparum 3D7 after 72 hrs by SYBR Green-I assay; assay type: functional, organism-based; settings: 3D7, 72 h
Summary of the method: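 Asynchronous P. falciparum 3D7 culture (over 80% ring stages), 1.0% parasitized cell suspension at 0.8% parasitaemia, incubated with twofold serial dilutions at 37 °C, 5% CO2/air, 72 h. Lysis buffer with 1× SYBR Green-I added, 1 h at 37 °C. Fluorescence read at 485/530 nm excitation/emission. IC50 from triplicate experiments.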

Plasmodium yoelii [3] = test: Antimalarial activity against chloroquine-resistant Plasmodium yoelii N-67 infected Swiss mouse assessed as mean survival time at 10 mg/kg/day, po qd for 4 days; assay type: functional
Plasmodium yoelii [4] = test: Antimalarial activity against chloroquine-resistant Plasmodium yoelii N-67 infected Swiss mouse assessed as suppression of parasitemia at 10 mg/kg/day, po qd for 4 days measured on day 6; assay type: functional
Plasmodium yoelii [5] = test: Antimalarial activity against chloroquine-resistant Plasmodium yoelii N-67 infected Swiss mouse assessed as mean survival time at 20 mg/kg/day, po qd for 4 days; assay type: functional
Plasmodium yoelii [6] = test: Antimalarial activity against chloroquine-resistant Plasmodium yoelii N-67 infected Swiss mouse assessed as suppression of parasitemia at 20 mg/kg/day, po qd for 4 days measured on day 6; assay type: functional
Plasmodium yoelii [7] = test: Antimalarial activity against chloroquine-resistant Plasmodium yoelii N-67 infected Swiss mouse assessed as suppression of parasitemia at 10 mg/kg/day, po qd for 4 days measured on day 4; assay type: functional; settings: N-67, 96 h
Plasmodium yoelii [8] = test: Antimalarial activity against chloroquine-resistant Plasmodium yoelii N-67 infected Swiss mouse assessed as suppression of parasitemia at 20 mg/kg/day, po qd for 4 days measured on day 4; assay type: functional; settings: N-67, 96 h
Plasmodium yoelii [9] = test: Antimalarial activity against chloroquine-resistant Plasmodium yoelii N-67 infected Swiss mouse assessed as mean survival time at 100 mg/kg/day, po qd for 4 days; assay type: functional
Summary of the method: (§1)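 Swiss mice infected with P. yoelii N-67 (1 × 10⁵ parasitized RBC, day 0). Test agents were given as aqueous suspensions with a few drops of Tween 80, orally at 100 mg/kg/day, once daily on days 0–3, to groups of five. Parasitaemia was read from thin blood smears on days 4 and 6. Percent suppression was calculated from group means versus untreated controls. Survival and cure were followed to day 30.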

Plasmodium yoelii [10] = test: Antimalarial activity against chloroquine-resistant Plasmodium yoelii N-67 infected Swiss mouse assessed as suppression of parasitemia at 100 mg/kg/day, po qd for 4 days measured on day 6; assay type: functional; summary of the method: as §1
Plasmodium yoelii [11] = test: Antimalarial activity against chloroquine-resistant Plasmodium yoelii N-67 infected Swiss mouse assessed as suppression of parasitemia at 100 mg/kg/day, po qd for 4 days measured on day 4; assay type: functional; settings: N-67, 96 h; summary of the method: as §1

SMILES | Ratio CC50/IC50 [1] | IC50 (Plasmodium yoelii [2]) | IC50 (Plasmodium falciparum) | MST (Plasmodium yoelii [9]) | inhibition in vivo at 100 mg/kg/day (Plasmodium yoelii [10]) | inhibition in vivo at 100 mg/kg/day (Plasmodium yoelii [11]) | further results
CC1=CC(/C=C/C(=O)c2ccc(F)cc2)=CC(=C\Nc2ccc(Nc3ccnc4cc(Cl)ccc34)cc2)/C1=O | 407.52 | 3.78 µg/mL (≈ 7.05 µM) | 0.16 µg/mL (≈ 0.299 µM) | – | – | – | –
CCN(CC)CCCC(C)Nc1ccnc2cc(Cl)ccc12 (stereo not given) [CHLOROQUINE] | – | 3.65 µg/mL (≈ 11.4 µM) | – | – | – | – | MST (Plasmodium yoelii [3]): 13.6 days; inhibition in vivo at 10 mg/kg/day (Plasmodium yoelii [4]): 93.6%; MST (Plasmodium yoelii [5]): >28 days; inhibition in vivo at 20 mg/kg/day (Plasmodium yoelii [6]): 93.9%; inhibition in vivo at 10 mg/kg/day (Plasmodium yoelii [7]): 99%; inhibition in vivo at 20 mg/kg/day (Plasmodium yoelii [8]): 99%
CC(C)(C)C1=CC(/C=C/C(=O)c2ccc(Cl)cc2)=CC(=C\Nc2ccc(Nc3ccnc4cc(Cl)ccc34)cc2)/C1=O | 196.7 | 7.88 µg/mL (≈ 13.3 µM) | 0.38 µg/mL (≈ 0.639 µM) | – | – | – | –
CC1=CC(/C=C/C(=O)c2ccc(O)cc2)=CC(=C\NCCNc2ccnc3cc(Cl)ccc23)/C1=O | 27548.21 | 2.89 µg/mL (≈ 5.95 µM) | 0.00363 µg/mL (≈ 0.00747 µM) | – | – | – | –
CC1=CC(/C=C/C(=O)c2ccc(Cl)cc2)=CC(=C\NCCCNc2ccnc3cc(Cl)ccc23)/C1=O | 513.99 | 2.9 µg/mL (≈ 5.59 µM) | 0.0429 µg/mL (≈ 0.0827 µM) | – | – | – | –
CC1=CC(/C=C/C(=O)c2cccs2)=CC(=C\NCCNc2ccnc3cc(Cl)ccc23)/C1=O | 1414.59 | 3.1 µg/mL (≈ 6.51 µM) | 0.00975 µg/mL (≈ 0.0205 µM) | 16.2 days | 82.3% | 99.8% | –
CCC(C)C1=CC(/C=C/C(=O)c2ccco2)=CC(=C\Nc2ccc(Nc3ccnc4cc(Cl)ccc34)cc2)/C1=O (stereo not given) | 678.11 | 3.21 µg/mL (≈ 5.84 µM) | 0.08 µg/mL (≈ 0.145 µM) | – | – | – | –
CCC(C)C1=CC(/C=C/C(=O)c2ccccc2)=CC(=C\NCCNc2ccnc3cc(Cl)ccc23)/C1=O (stereo not given) | 498.54 | 3.15 µg/mL (≈ 6.15 µM) | 0.0136 µg/mL (≈ 0.0266 µM) | 14.6 days | 83.2% | 99.6% | –
CCC(C)C1=CC(/C=C/C(=O)c2ccc(OC)cc2)=CC(=C\NCCCNc2ccnc3cc(Cl)ccc23)/C1=O (stereo not given) | 549.12 | 6.59 µg/mL (≈ 11.9 µM) | 0.0418 µg/mL (≈ 0.0752 µM) | – | – | – | –
CCC(C)C1=CC(/C=C/C(=O)c2ccco2)=CC(=C\NCCNc2ccnc3cc(Cl)ccc23)/C1=O (stereo not given) | 1138.22 | 2.89 µg/mL (≈ 5.76 µM) | 0.00709 µg/mL (≈ 0.0141 µM) | 17.6 days | 85.8% | 99.5% | –
CCC(C)C1=CC(/C=C/C(=O)c2cccs2)=CC(=C\NCCNc2ccnc3cc(Cl)ccc23)/C1=O (stereo not given) | 1373.63 | 2.62 µg/mL (≈ 5.06 µM) | 0.0091 µg/mL (≈ 0.0176 µM) | 18.2 days | 86.7% | 99.4% | –
COc1ccc(C(=O)/C=C/C2=CC(=C\NCCNc3ccnc4cc(Cl)ccc34)/C(=O)C(C)=C2)cc1 | 1137.97 | 3.01 µg/mL (≈ 6.02 µM) | 0.0167 µg/mL (≈ 0.0333 µM) | – | – | – | –
CC(C)(C)C1=CC(/C=C/C(=O)c2ccc(F)cc2)=CC(=C\NCCNc2ccnc3cc(Cl)ccc23)/C1=O | 1499.3 | 13.8 µg/mL (≈ 26 µM) | 0.00719 µg/mL (≈ 0.0136 µM) | 18.4 days | 97% | 99.9% | –
CC(C)(C)C1=CC(/C=C/C(=O)c2ccc(Br)cc2)=CC(=C\NCCNc2ccnc3cc(Cl)ccc23)/C1=O | 1883.62 | 21.9 µg/mL (≈ 37.1 µM) | 0.00464 µg/mL (≈ 0.00785 µM) | 17.6 days | 96.7% | 99.9% | –
CCC(C)C1=CC(/C=C/C(=O)c2ccc(OC)cc2)=CC(=C\NCCNc2ccnc3cc(Cl)ccc23)/C1=O (stereo not given) | 1058.05 | 12.6 µg/mL (≈ 23.2 µM) | 0.0183 µg/mL (≈ 0.0337 µM) | – | – | – | –
COc1ccc(C(=O)/C=C/C2=CC(=C\Nc3ccc(Nc4ccnc5cc(Cl)ccc45)cc3)/C(=O)C(C)=C2)cc1 | 315.33 | 4.35 µg/mL (≈ 7.94 µM) | 0.201 µg/mL (≈ 0.366 µM) | – | – | – | –
CCC(C)C1=CC(/C=C/C(=O)c2ccc(O)cc2)=CC(=C\NCCCNc2ccnc3cc(Cl)ccc23)/C1=O (stereo not given) | 486.57 | 2.93 µg/mL (≈ 5.41 µM) | 0.0424 µg/mL (≈ 0.0783 µM) | – | – | – | –
CC1=CC(/C=C/C(=O)c2ccc(C)cc2)=CC(=C\NCCNc2ccnc3cc(Cl)ccc23)/C1=O | 1034.23 | 2.91 µg/mL (≈ 6.01 µM) | 0.00975 µg/mL (≈ 0.0201 µM) | 17.6 days | 88.7% | 99.8% | –
CC1=CC(/C=C/C(=O)c2ccc(F)cc2)=CC(=C\NCCNc2ccnc3cc(Cl)ccc23)/C1=O | 1034.23 | 2.91 µg/mL (≈ 5.96 µM) | 0.0109 µg/mL (≈ 0.0222 µM) | 15.6 days | 83.5% | 99.5% | –
CC(C)(C)C1=CC(/C=C/C(=O)c2ccc(Br)cc2)=CC(=C\Nc2ccc(Nc3ccnc4cc(Cl)ccc34)cc2)/C1=O | – | 13.9 µg/mL (≈ 21.8 µM) | > 0.1 µg/mL | – | – | – | –
COc1ccc(C(=O)/C=C/C2=CC(=C\NCCCNc3ccnc4cc(Cl)ccc34)/C(=O)C(C)=C2)cc1 | 295.66 | 5.34 µg/mL (≈ 10.4 µM) | 0.0388 µg/mL (≈ 0.0754 µM) | – | – | – | –
CC1=CC(/C=C/C(=O)c2ccc(O)cc2)=CC(=C\NCCCNc2ccnc3cc(Cl)ccc23)/C1=O | 505.98 | 3.48 µg/mL (≈ 6.96 µM) | 0.0351 µg/mL (≈ 0.0702 µM) | – | – | – | –
COc1cc(C(=O)/C=C/C2=CC(=C\NCCNc3ccnc4cc(Cl)ccc34)/C(=O)C(C)=C2)cc(OC)c1OC | 1392.22 | 9.61 µg/mL (≈ 17.2 µM) | 0.0107 µg/mL (≈ 0.0191 µM) | 17 days | 82.1% | 99.8% | –
CC1=CC(/C=C/C(=O)c2ccc(Cl)cc2)=CC(=C\NCCNc2ccnc3cc(Cl)ccc23)/C1=O | 3755.43 | 2.99 µg/mL (≈ 5.93 µM) | 0.0222 µg/mL (≈ 0.044 µM) | – | – | – | –
CC(C)(C)C1=CC(/C=C/C(=O)c2ccc(Cl)cc2)=CC(=C\NCCNc2ccnc3cc(Cl)ccc23)/C1=O | 868.3 | 8.06 µg/mL (≈ 14.7 µM) | 0.0282 µg/mL (≈ 0.0515 µM) | – | – | – | –
CC1=CC(/C=C/C(=O)c2ccc(Br)cc2)=CC(=C\NCCNc2ccnc3cc(Cl)ccc23)/C1=O | 1114.59 | 7.6 µg/mL (≈ 13.8 µM) | 0.0188 µg/mL (≈ 0.0343 µM) | 18 days | 80.6% | 99.7% | –
CCC(C)C1=CC(/C=C/C(=O)c2ccc(Cl)cc2)=CC(=C\NCCCNc2ccnc3cc(Cl)ccc23)/C1=O (stereo not given) | 491.77 | 6.08 µg/mL (≈ 10.8 µM) | 0.0419 µg/mL (≈ 0.0748 µM) | – | – | – | –
CCC(C)C1=CC(/C=C/C(=O)c2ccc(O)cc2)=CC(=C\NCCNc2ccnc3cc(Cl)ccc23)/C1=O (stereo not given) | 1071.27 | 2.71 µg/mL (≈ 5.13 µM) | 0.022 µg/mL (≈ 0.0417 µM) | – | – | – | –
CCC(C)C1=CC(/C=C/C(=O)c2ccc(Cl)cc2)=CC(=C\NCCNc2ccnc3cc(Cl)ccc23)/C1=O (stereo not given) | 1014.51 | 11.2 µg/mL (≈ 20.5 µM) | 0.0179 µg/mL (≈ 0.0328 µM) | – | – | – | –

Reference: ChEMBL document CHEMBL2021766, “Antiplasmodial activity of novel keto-enamine chalcone-chloroquine based hybrid pharmacophores” (Bioorg Med Chem, 2012)
